Test results from ChEMBL document CHEMBL1156183, “Identification of very potent inhibitor of human aminopeptidase N (CD13)” (Bioorg Med Chem Lett, 2010).

Legend:
[1] = biological target: T1, Aminopeptidase N (Sus scrofa) (UniProt P15145); assay: Inhibition of pig aminopeptidase N assessed as ACC fluorophore released after 30 mins using Alanine ACC as substrate
T1 sequence (whole entry): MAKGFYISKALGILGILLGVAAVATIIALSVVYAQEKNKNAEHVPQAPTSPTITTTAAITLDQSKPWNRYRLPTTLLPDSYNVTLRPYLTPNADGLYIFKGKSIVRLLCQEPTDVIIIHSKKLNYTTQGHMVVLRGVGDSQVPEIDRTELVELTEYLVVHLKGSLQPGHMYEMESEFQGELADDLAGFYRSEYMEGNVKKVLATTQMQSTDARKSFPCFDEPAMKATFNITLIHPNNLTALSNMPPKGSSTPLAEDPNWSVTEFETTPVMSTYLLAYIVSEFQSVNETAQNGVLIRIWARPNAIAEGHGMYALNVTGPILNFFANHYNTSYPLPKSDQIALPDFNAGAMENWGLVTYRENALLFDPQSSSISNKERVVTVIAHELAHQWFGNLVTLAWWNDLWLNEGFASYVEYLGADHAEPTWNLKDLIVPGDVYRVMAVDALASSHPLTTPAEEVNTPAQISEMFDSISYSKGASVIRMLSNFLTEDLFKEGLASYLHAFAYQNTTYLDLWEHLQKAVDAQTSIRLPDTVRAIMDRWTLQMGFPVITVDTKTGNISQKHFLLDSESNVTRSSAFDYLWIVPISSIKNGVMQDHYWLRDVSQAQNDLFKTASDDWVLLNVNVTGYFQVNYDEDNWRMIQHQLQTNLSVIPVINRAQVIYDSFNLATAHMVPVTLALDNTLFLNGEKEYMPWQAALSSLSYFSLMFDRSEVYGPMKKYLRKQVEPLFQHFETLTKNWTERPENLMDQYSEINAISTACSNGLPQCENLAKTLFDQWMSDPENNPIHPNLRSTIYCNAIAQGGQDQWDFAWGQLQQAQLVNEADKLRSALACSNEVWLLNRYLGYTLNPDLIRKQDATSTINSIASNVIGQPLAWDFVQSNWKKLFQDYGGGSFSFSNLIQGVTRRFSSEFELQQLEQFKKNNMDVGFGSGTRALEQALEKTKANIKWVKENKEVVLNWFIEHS
Outline: (§1)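 Enzyme (0.45 nM) preincubated 30 min at 37 C with phosphinate inhibitor (eight concentrations) in 100 mM Tris-HCl pH 7.5 (buffer made at 20 C), final DMSO 1%. Ala-ACC added at 50 uM final. ACC release read continuously in kinetic mode, ex 355/em 460 nm. IC50 values are means of two experiments.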

[2] = biological target: T2, Aminopeptidase N (Rattus norvegicus) (UniProt P15684); assay: Inhibition of rat aminopeptidase N assessed as ACC fluorophore released after 30 mins using Alanine ACC as substrate; outline: as §1
T2 sequence (whole entry): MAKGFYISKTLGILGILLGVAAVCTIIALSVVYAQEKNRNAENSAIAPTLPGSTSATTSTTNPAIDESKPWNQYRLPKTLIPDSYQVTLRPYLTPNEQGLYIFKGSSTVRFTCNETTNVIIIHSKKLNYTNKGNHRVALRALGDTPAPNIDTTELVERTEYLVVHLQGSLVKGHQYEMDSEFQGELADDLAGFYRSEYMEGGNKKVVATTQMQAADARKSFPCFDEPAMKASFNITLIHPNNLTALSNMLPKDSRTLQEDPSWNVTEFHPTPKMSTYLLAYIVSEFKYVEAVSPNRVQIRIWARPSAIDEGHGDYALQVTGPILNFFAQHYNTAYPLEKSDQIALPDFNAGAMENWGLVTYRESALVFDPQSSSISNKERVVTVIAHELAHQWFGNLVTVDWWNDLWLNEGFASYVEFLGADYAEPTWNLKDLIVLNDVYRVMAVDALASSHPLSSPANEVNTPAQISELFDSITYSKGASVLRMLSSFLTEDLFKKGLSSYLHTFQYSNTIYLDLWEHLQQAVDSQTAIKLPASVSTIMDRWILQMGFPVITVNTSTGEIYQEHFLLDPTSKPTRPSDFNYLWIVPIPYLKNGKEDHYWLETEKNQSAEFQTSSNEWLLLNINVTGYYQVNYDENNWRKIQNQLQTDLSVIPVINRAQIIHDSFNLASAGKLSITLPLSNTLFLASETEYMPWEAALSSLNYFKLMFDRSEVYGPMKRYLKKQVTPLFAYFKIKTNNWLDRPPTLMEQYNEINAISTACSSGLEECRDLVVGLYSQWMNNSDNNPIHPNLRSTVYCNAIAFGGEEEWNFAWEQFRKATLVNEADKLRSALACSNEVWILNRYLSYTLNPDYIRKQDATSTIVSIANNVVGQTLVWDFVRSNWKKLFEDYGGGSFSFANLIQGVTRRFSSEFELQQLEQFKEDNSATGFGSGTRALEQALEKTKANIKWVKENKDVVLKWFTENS

[3] = Selectivity ratio of IC50 for pig aminopeptidase N to the IC50 for human aminopeptidase N
[4] = Selectivity ratio of IC50 for rat aminopeptidase N to the IC50 for human aminopeptidase N

Row | SMILES | IC50 [1] [nM] | IC50 [2] [nM] | Ratio IC50 [3] | Ratio IC50 [4]
1 | CCCCC(N)P(=O)(O)C(=S)NCC(=O)OCc1ccccc1 (centres undefined) | > 20000 | > 20000 |  | 
2 | CC(C)C(N)P(=O)(O)C(O)CCc1ccccc1 (centres undefined) | 500 | 1100 |  | 
3 | CCOC(=O)c1ccc(CNC(=S)P(=O)(O)C(N)CCc2ccccc2)cc1 (centres undefined) | > 20000 | > 20000 |  | 
4 | CCCC(N)P(=O)(O)C(=S)NCc1ccc(C(=O)O)cc1 (centres undefined) | > 20000 | > 20000 |  | 
5 | CCCCC(N)P(=O)(O)C(=S)NCc1ccccc1C(=O)OC (centres undefined) | > 20000 | > 20000 |  | 
6 | NC(CCc1ccccc1)P(=O)(O)C(=S)NCc1ccccc1 (centres undefined) | 2300 | 2500 |  | 
7 | CCCCC(N)P(=O)(O)C(O)C(C)c1ccccc1 (centres undefined) | 220 | 460 |  | 
8 | CCCCC(N)P(=O)(O)C(O)CCc1ccccc1 (centres undefined) | 210 | 520 |  | 
9 | NC(c1ccccc1)P(=O)(O)C(O)CCc1ccccc1 (centres undefined) | 240 | 2200 |  | 
10 | NC(c1ccccc1)P(=O)(O)C(O)c1ccccc1 (centres undefined) | 550 | 460 |  | 
11 | CC(C)c1ccc(C(O)P(=O)(O)C(C)N)cc1 (centres undefined) | 1200 | 3500 |  | 
12 | CCC(N)P(=O)(O)C(O)CCc1ccccc1 (centres undefined) | 1300 | 2400 |  | 
13 | CC(O)P(=O)(O)C(N)c1ccccc1 (centres undefined) | 48000 | 15200 |  | 
14 | CNC(=S)P(=O)(O)C(N)CC(C)C (centres undefined) | > 20000 | 10800 |  | 
15 | COc1ccc(CNC(=S)P(=O)(O)C(C)N)cc1 (centres undefined) | > 20000 | > 20000 |  | 
16 | CC(N)P(=O)(O)C(=S)NCCc1ccccc1 (centres undefined) | 5200 | 8700 |  | 

Row | SMILES | IC50 [1] [nM] | IC50 [2] [nM] | Ratio IC50 [3] | Ratio IC50 [4]
17 | CCCC(N)P(=O)(O)C(=S)NCc1ccccc1C(=O)OC (centres undefined) | > 20000 | > 20000 |  | 
18 | CC(C)CC(O)P(=O)(O)C(N)c1ccccc1 (centres undefined) | 12000 | 4700 |  | 
19 | CC(C)CC(N)P(=O)(O)C(=S)NCc1ccccc1 (centres undefined) | 2800 | 5100 |  | 
20 | CCCC(N)P(=O)(O)C(=S)NCc1ccc(C(=O)OCC)cc1 (centres undefined) | > 20000 | > 20000 |  | 
21 | NC(CCc1ccccc1)P(=O)(O)C(O)CCc1ccccc1 (centres undefined) | 220 | 400 |  | 
22 | CCCC(N)P(=O)(O)C(=S)NCc1ccc(OC)cc1 (centres undefined) | 2150 | 2450 |  | 
23 | CCCC(N)P(=O)(O)C(O)Cc1ccccc1 (centres undefined) | 950 | 1200 |  | 
24 | COc1ccc(CNC(=S)P(=O)(O)C(N)CCc2ccccc2)cc1 (centres undefined) | 2650 | 2650 | 4 | 4
25 | COC(=O)c1ccccc1CNC(=S)P(=O)(O)C(N)CC(C)C (centres undefined) | > 20000 | > 20000 |  | 
26 | CCOC(=O)c1ccc(CNC(=S)P(=O)(O)C(C)N)cc1 (centres undefined) | > 20000 | > 20000 |  | 
27 | CCCC(N)P(=O)(O)C(=S)NCc1ccccc1 (centres undefined) | 1600 | 2100 |  | 
28 | CCCCC(N)P(=O)(O)C(O)c1ccc(O)cc1 (centres undefined) | 5800 | 6200 |  | 
29 | NC(Cc1ccccc1)P(=O)(O)C(O)CCc1ccccc1 (centres undefined) | 660 | 1600 |  | 
30 | CC(N)P(=O)(O)C(=S)NCc1ccccc1 (centres undefined) | 1900 | 1450 |  | 
31 | CC(C)CC(N)P(=O)(O)C(O)CCc1ccccc1 (centres undefined) | 1000 | 920 |  | 

Second part, the compound after the results:

Row | IC50 [1] [nM] | IC50 [2] [nM] | Ratio IC50 [3] | Ratio IC50 [4] | SMILES
32 | 1550 | 1650 |  |  | CSCCCNC(=S)P(=O)(O)C(N)CCc1ccccc1 (centres undefined)
33 | 360 | 610 |  |  | CCCCC(N)P(=O)(O)C(=S)NCCCSC (centres undefined)
34 | 1450 | 1350 |  |  | CCCNC(=S)P(=O)(O)C(N)CCc1ccccc1 (centres undefined)
35 | 620 | 1100 |  |  | CCCCC(N)P(=O)(O)C(=S)NCc1ccccc1 (centres undefined)
36 | 1650 | 2500 |  |  | CCC(N)P(=O)(O)C(=S)NCCCSC (centres undefined)
37 | 4200 | 5400 |  |  | CC(C)CC(N)P(=O)(O)C(=S)NCCc1ccccc1 (centres undefined)
38 | 250 | 620 |  |  | CCCCC(N)P(=O)(O)C(=S)NCCc1ccccc1 (centres undefined)
39 | 1950 | 1450 |  |  | CCCC(N)P(=O)(O)C(=S)NCCCSC (centres undefined)
40 | 460 | 1050 |  |  | CCCCC(N)P(=O)(O)C(=S)NCc1ccc(OC)cc1 (centres undefined)
41 | 10200 | 21400 |  |  | CNC(=S)P(=O)(O)C(N)C(C)C (centres undefined)
42 | 1700 | 5050 |  |  | CCCCCCNC(=S)P(=O)(O)C(N)C(C)C (centres undefined)
43 | 1350 | 2550 |  |  | CCCC(N)P(=O)(O)C(=S)NCCc1ccccc1 (centres undefined)
44 | 1400 | 1700 |  |  | CCCCCCNC(=S)P(=O)(O)C(N)CC(C)C (centres undefined)
45 | 4800 | 8950 |  |  | CC(C)CNC(=S)P(=O)(O)C(N)C(C)C (centres undefined)
46 | 2450 | 3450 |  |  | CSCCCNC(=S)P(=O)(O)C(C)N (centres undefined)
